Compound activity deposited in PubChem BioAssay by several laboratories.
MC4R ag barr: activates human MC4R beta-arrestin recruitment | P32245 | U2OS MC4R beta-arrestin complementation, luminescence; percent of melanotan II response, DMSO zero | activation, % at 8.9 µM | actives 0.98% (n = 360,000) | AID 540308;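 active = activation above a per-plate cutoff, the mean activation of sample wells on that plate plus 3 SD, cut at about 8% in these data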
ABCB6 inh 2: inhibitors of human ABC transporter ABCB6. Q9NP58. K562-ABCB6 porphyrin accumulation, flow cytometry, 1 h; stronger effect = lower value. fluorescence ratio to DMSO, % at 10 µM. actives 0.19% (n = 360,000);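 active = fluorescence ratio to DMSO below 75%, the collection mean minus 3 SD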;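 note: signal is porphyrin accumulated inside mitochondria; 100% equals median channel fluorescence of DMSO control wells; lower ratio means ABCB6 inhibition with less porphyrin fluorescence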
TbMetRS inhib: Trypanosoma brucei MetRS inhibition; purified T. brucei MetRS, ATP depletion, Kinase-Glo luminescence; inhibition, % at 11.9 µM; actives 0.4% (n = 360,000); AID 624268;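 active = inhibition above a per-plate cutoff of the control wells' mean inhibition plus 3 SD, cut at about 5.5% in these data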;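 note: 0% = DMSO wells median and 100% = median of wells with control inhibitor compound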
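Material: T. brucei methionyl-tRNA synthetase, purified; reagent: substrates ATP, L-methionine and bulk Escherichia coli tRNA; dosing: 11.9 µM single point; timing: 15 min plus 2 h at 25 °C; detection: luminescence of leftover ATP; evaluation: % inhibition; control set: DMSO-only wells as low control; replicates: singlicate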
iPSC survival up: hiPSC single-cell survival enhancement; ATPlite luminescence; 100% = ROCK inhibitor wells, 0% = DMSO; survival enhancement, % at 20 µM; actives 0.044% (n = 360,000); AID 602274; in the data active = survival enhancement above about 18%;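 note: cells exposed to compounds for 16 hours before the ATP read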
Exocytosis inh: blocks lytic granule exocytosis | inhibition, % at 10 µM | AID 651702 | actives 0.66% (n = 360,000) | TALL-104 LAMP-1 surface exposure, flow cytometry; cells stimulated with thapsigargin and PMA;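 active = inhibition above about 55%, limit read from the data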
MC4R antag cAMP: blocks human MC4R cAMP signaling | MC4R-expressing cells, MTII-stimulated cAMP, LANCE TR-FRET | AID 540295 | inhibition, % at 6.5 µM | actives 0.48% (n = 360,000);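 active = inhibition above its plate's cutoff, the mean of tested wells on that plate plus 3 SD, cut at about 29% in these data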;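 note: 0% = Melanotan II alone and 100% = Melanotan II plus saturating MCL0020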
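Assay system: U2OS cells stably expressing human melanocortin 4 receptor (MC4R) / Dosing: 6.5 µM / Timing: compound 30 min, challenge 1 h, detection 1 h / Measured by: Eu-cAMP/anti-cAMP TR-FRET, emission 671 nm / Replicates: singlicate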
The depositor's hits bear a star; i = inactive; . = no result shown. Sampled rows, rich in hits. Any-hit rate of the full collection: about 2.6%.

SMILES	MC4R ag barr	ABCB6 inh 2	TbMetRS inhib	iPSC survival up	Exocytosis inh	MC4R antag cAMP
CC1=NNC(=O)/C1=C\c1cn(-c2ccccc2)nc1-c1ccc(F)cc1	3	92	-1	1	66*	31*
Cc1cccc(NC(=O)NNC(=O)COc2ccc([N+](=O)[O-])cc2)c1C	-4	92	0	4	0	18
CCNC(=S)Nc1ccc2c(c1)oc1ccccc12	0	95	0	0	59*	-7
Cc1ccc(C)c(S(=O)(=O)Nc2cc(SCC(=O)O)c(O)c3ccccc23)c1	-3	88	1	-4	78*	-5
O=C(NNC(=O)c1nc2ccccc2[nH]1)OCc1ccccc1	0	100	3	-1	-3	10
COc1ccc(OC)c(Nc2nc(N)nc(CCl)n2)c1	9.2*	95	0	1	31	10
Cc1ccc(N(NC(=O)C(O)(c2ccccc2)c2ccccc2)C(=O)CCl)cc1	10*	99	0	-1	13	27
C/C(=N\Nc1ncc(Cl)cc1Cl)c1ccccn1	-3	128	0	0	98*	5
CCN(C(=O)CSc1nnc(-c2ccco2)n1C)c1c(N)n(Cc2ccccc2)c(=O)[nH]c1=O	-1	101	0	0	6	9
Cc1cc(C)cc(NS(=O)(=O)CCCS(=O)(=O)Nc2cc(C)cc(C)c2)c1	19*	95	0	0	-1	2
CCCCN(C)c1c(C)nc2ccc(C(=O)NCc3ccc(OC)cc3)cn12	0	100	0	5	26	11
Cc1ccc(OCCSCc2nc3ccccc3[nH]2)cc1	-2	.	6.8*	-1	-3	8
Cc1ccc(C(O)(C(=O)NN(C(=O)c2ccccc2)c2ccccc2)c2ccc(C)cc2)cc1	8.3*	93	0	0	-3	5
COc1ccc(NC(=O)C(Cl)=C(Cl)Cl)cn1	-3	103	0	-1	0	18
CCOC(=O)c1c(C)oc2ccc(O)c(CN(C)C)c12	-1	97	-1	-1	7	3
CCCc1ccc(C(=O)N2CCN(c3ccccc3OCC)CC2)cc1	3	103	-1	23*	0	5
COc1ccc2ccccc2c1/C=N/NC(=O)c1sc(N)c(C#N)c1C	10*	98	0	0	9	-11
Cc1ccccc1OCC(O)Cn1c(=N)n(Cc2ccccc2)c2ccccc21 (stereo unspecified)	9.1*	93	1	0	26	-1
Cc1cccc(Oc2cnn(C(C)(C)C)c(=O)c2Cl)c1	8.8*	94	0	0	0	6
CC(C)C1C(C#N)=C(N)Oc2n[nH]c(-c3cccs3)c21 (stereo unspecified)	-1	93	0	-2	-5	0
O=C(Nc1ccc(Cl)c([N+](=O)[O-])c1)c1ccc(NCCCN2CCOCC2)c([N+](=O)[O-])c1	20*	100	0	-4	32	5
CC(c1ccccc1)N1CCn2c(nc3cc(NS(C)(=O)=O)ccc32)C1 (stereo unspecified)	-3	101	1	1	8	-5
COCCNC(=O)Nc1ccc2nc(-c3cccs3)c(-c3cccs3)nc2c1	0	97	-1	1	49	11
c1ccc(CNc2nc(NCc3ccccc3)c3ccccc3n2)cc1	8.6*	96	6.5*	-1	61*	4
Cc1ccc(CNC(=O)C2CCN(C(=O)Nc3ccc(C)cc3)CC2)cc1	0	97	-1	0	12	4
SMILES	MC4R ag barr	ABCB6 inh 2	TbMetRS inhib	iPSC survival up	Exocytosis inh	MC4R antag cAMP
CCCN1C(=O)/C(=C/c2ccc(C)o2)SC1=Nc1ccc(OC)cc1	3	108	-1	-1	80*	11
O=C(NCCc1ccc(Cl)cc1)Nc1cccc(Cl)c1	4	97	7.0*	-5	-2	7
O=C(c1cccc(Cl)c1)c1nn(-c2ccccc2)c(=O)cc1C(F)(F)F	8.5*	95	-1	11	-4	-5
COc1ccc(/C=C/C(=O)Nc2ccccc2C(F)(F)F)cc1	3	97	-1	7	9	21
CCc1ccc2c(c1)cc(CN(C(=S)Nc1cccc(C)c1)C1CC1)c1nnnn12	13*	97	-2	-1	0	-10
COCCCn1c(=S)[nH]c2ccc(N3CCOCC3)cc2c1=O	-4	104	0	0	5	5
NC(N)=NN=Cc1ccnc2ccccc12	.	90	-1	0	-8	.
Clc1ccc(-c2nc(N3CCCCC3)nc3ccccc23)cc1	-1	122	0	4	-3	14
COc1ccc(C(=O)c2no[n+]([O-])c2C(=O)c2ccc(OC)cc2)cc1	8	85	-1	0	103*	2
O=C1C2C3C=CC(O3)C2C(=O)N1CC(O)c1ccccc1 (stereo unspecified)	1	100	0	16	63*	-5
CCCS(=O)(=O)NC(=O)C1(C)CCN(C(=O)c2cc(C)on2)C1 (stereo unspecified)	0	99	0	-1	7	2
CCOc1ccc2nc(SCC(=O)c3ccc(O)cc3O)sc2c1	8.5*	99	0	0	-12	-6
O=C(Nc1ccc2c(c1)CCC2)C1COc2ccccc2O1 (stereo unspecified)	-1	99	0	-1	-5	14
CCOc1ccccc1N(C(=O)c1snc(C(N)=O)c1N)C(C(=O)NC1CCCC1)c1cccs1 (stereo unspecified)	-2	97	0	1	74*	11
CC(C)C[C@@]12C(=O)N(c3cccc(F)c3)C(=O)N1[C@H](c1ccc(Br)cc1)[C@@H]1C(=O)N(C(C)(C)C)C(=O)[C@@H]12	-1	98	0	-1	77*	10
Cc1ccc(NC(=O)c2cc(C(C)(C)C)nn2Cc2ccccc2)cc1	3	99	0	-1	7	9
CC(OC(=O)c1snc(C(=O)NC2CCCCC2)c1N)C(=O)NC1CCCCC1 (stereo unspecified)	4	88	-3	1	-1	1
COc1ccccc1-c1cnc(C(O)c2ccccc2)[nH]1 (stereo unspecified)	-1	96	0	0	6	14
c1cnc2c(SCc3ccc(-c4nnco4)cc3)cccc2c1	2	93	-2	-1	69*	-16
